Experiment [1] has as its target Cyclin-dependent kinase 14 (Homo sapiens, UniProt O94921). The experiment in a line: Inhibition of FLAG-tagged CDK14 (unknown origin) expressed in human HEK293 cells assessed as blocking of CDK14 pulldown incubated for 4 hrs by biotinylated JNK-IN- based pull down assay. In short, it runs like this: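 Cells were treated with compound at various doses for 4 h and then lysed. Lysates were incubated with biotinylated JNK-IN-7 and captured on streptavidin-coated beads. CDK14 capture was detected by western blot.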

Experiment [2] addresses Cyclin-dependent kinase 14/Cyclin-Y (Homo sapiens, UniProt O94921+Q8ND76). The experiment in a line: Inhibition of recombinant GST-tagged human full length CDK14/cyclin Y (2 to end residues) preincubated for 30 mins by Lantha screen eu binding assay. In outline:
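CDK14 binding was measured in a LanthaScreen binding assay. IC50 is the average of three replicates, reported ± standard error.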

Sequence of Cyclin-dependent kinase 14/Cyclin-Y (O94921 whole entry): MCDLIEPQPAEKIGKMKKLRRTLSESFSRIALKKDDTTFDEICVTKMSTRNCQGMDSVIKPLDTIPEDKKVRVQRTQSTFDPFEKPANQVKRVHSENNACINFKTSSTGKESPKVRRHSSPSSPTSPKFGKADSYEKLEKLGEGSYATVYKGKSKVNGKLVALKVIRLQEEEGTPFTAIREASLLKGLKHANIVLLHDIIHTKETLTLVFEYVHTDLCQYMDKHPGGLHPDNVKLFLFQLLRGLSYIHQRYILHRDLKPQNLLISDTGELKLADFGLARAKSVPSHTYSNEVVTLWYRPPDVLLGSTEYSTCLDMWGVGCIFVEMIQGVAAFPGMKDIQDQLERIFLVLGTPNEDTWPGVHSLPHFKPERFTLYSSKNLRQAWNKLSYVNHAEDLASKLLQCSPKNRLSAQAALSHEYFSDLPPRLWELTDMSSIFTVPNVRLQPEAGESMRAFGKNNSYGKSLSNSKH
Sequence of Cyclin-dependent kinase 14/Cyclin-Y (Q8ND76 2-341 limits assumed): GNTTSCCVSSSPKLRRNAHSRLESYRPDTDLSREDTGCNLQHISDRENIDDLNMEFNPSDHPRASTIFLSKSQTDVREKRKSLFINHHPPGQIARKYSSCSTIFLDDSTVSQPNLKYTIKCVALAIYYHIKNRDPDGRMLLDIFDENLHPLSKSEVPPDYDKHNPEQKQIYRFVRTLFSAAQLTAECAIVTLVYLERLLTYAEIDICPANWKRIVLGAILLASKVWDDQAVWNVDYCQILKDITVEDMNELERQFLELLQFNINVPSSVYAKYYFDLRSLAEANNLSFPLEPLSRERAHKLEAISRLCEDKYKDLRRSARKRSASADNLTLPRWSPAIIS
Sequence of Cyclin-dependent kinase 14 (O94921 whole entry): as the sequence (O94921 whole entry) above

Turning to `C=CC(=O)Nc1cccc(C(=O)N2CCC(NC(=O)c3n[nH]cc3NC(=O)c3c(Cl)cccc3Cl)CC2)c1`, the half-inhibitory concentration (IC50) (usually the concentration that inhibits the measured activity by half) in experiment [1] came to 500 nM.
Take `CN(C)CC=CC(=O)Nc1cccc(C(=O)Nc2ccc(NC(=O)c3n[nH]cc3NC(=O)c3c(Cl)cccc3Cl)cc2)c1`: the IC50 in experiment [2] was found to be 17 nM.
